Laboratory results from ChEMBL document CHEMBL1926507, “Discovery of a new class of bicyclic substituted hydroxyphenylmethanones as 17β-hydroxysteroid dehydrogenase type 2 (17β-HSD2) inhibitors for the treatment of osteoporosis” (Eur J Med Chem, 2012).

Assays:
[1] = target: T1, 17-beta-hydroxysteroid dehydrogenase type 1 (Homo sapiens) (UniProt P14061); assay: Inhibition of human cytosolic 17beta-HSD1 using [2,4,6,7-3H]E1 as substrate at 1 uM after 10 mins by radioflow detector
T1 sequence (whole entry): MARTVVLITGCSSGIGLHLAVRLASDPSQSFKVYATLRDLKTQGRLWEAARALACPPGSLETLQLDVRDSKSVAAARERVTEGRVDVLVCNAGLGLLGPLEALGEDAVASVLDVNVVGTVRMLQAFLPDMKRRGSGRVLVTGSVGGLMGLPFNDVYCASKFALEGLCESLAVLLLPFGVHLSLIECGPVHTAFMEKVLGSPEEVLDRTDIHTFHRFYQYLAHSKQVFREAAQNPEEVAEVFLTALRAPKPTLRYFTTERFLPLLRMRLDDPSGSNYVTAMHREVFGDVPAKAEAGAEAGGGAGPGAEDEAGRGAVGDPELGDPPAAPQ
How it was run: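 Cytosolic fraction from human placenta incubated with NADH (500 µM), test compound and unlabeled plus [2,4,6,7-3H]-E1 (final 500 nM) for 10 min at 37 °C. Phosphate buffer 50 mM with 20% glycerol and 1 mM EDTA. Inhibitor stocks made in DMSO. Reaction stopped with HgCl2 and extracted with ether. Substrate and product separated by HPLC with radioflow detection. Values are the mean of three determinations.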

[2] = target: T2, 17-beta-hydroxysteroid dehydrogenase type 2 (Homo sapiens) (UniProt P37059); assay: Inhibition of human microsomal 17beta-HSD2 using [2,4,6,7-3H]E2 as substrate at 1 uM after 20 mins by radioflow detector
T2 sequence (whole entry): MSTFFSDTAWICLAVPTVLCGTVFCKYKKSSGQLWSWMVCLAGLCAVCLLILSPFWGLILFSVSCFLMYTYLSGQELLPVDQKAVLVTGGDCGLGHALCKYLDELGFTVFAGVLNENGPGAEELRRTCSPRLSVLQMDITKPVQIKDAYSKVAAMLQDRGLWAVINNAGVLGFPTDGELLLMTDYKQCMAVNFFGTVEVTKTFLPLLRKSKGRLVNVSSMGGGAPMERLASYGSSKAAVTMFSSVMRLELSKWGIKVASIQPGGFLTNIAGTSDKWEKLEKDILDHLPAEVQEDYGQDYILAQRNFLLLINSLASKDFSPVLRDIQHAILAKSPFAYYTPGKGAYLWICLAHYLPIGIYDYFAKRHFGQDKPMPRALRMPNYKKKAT
How it was run: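 Microsomal fraction from human placenta incubated at 37 °C for 20 min with NAD+ (1500 µM), inhibitor and unlabeled plus [2,4,6,7-3H]-E2 (final 500 nM). Phosphate buffer 50 mM with 20% glycerol and 1 mM EDTA. Inhibitor stocks made in DMSO. Reaction stopped with HgCl2 and extracted with ether. E2 and E1 separated by HPLC with radioflow detection. Values are the mean of three determinations.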

[3] = target: Estrogen receptor beta (Homo sapiens) (UniProt Q92731); assay: Displacement of [3H]E2 from human recombinant ERbeta after 1 hr by liquid scintillation counting relative to estradiol
How it was run: (§1)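 Recombinant human ERα or ERβ (0.25 pmol) incubated with [3H]-E2 (10 nM) and test compound for 1 h at room temperature, DMSO 5% final. Non-specific binding defined with diethylstilbestrol. Receptor-ligand complexes captured on hydroxyapatite, washed, resuspended in ethanol, and counted by liquid scintillation. IC50 for [3H]-E2 displacement taken from sigmoidal curves. RBA = IC50(E2)/IC50(compound) × 100, with unlabeled E2 as reference.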

[4] = target: T3, 17-beta-hydroxysteroid dehydrogenase type 1 (Homo sapiens, UniProt P14061); assay: Inhibition of human cytosolic 17beta-HSD1 in cell-free system using [2,4,6,7-3H]E1 as substrate after 10 mins by radioflow detector
T3 sequence (P14061 whole entry): T1 sequence (whole entry)

Homo sapiens = species: Homo sapiens; assay: Selectivity ratio of IC50 for human cytosolic 17beta-HSD1 to IC50 for human microsomal 17beta-HSD2
How it was run: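 Ratio calculated as IC50(17β-HSD1)/IC50(17β-HSD2). 17β-HSD1 was measured in placental cytosol with [3H]-E1 + E1 (500 nM) and NADH (0.5 mM). 17β-HSD2 was measured in placental microsomes with [3H]-E2 + E2 (500 nM) and NAD+ (1.5 mM). Each IC50 is the mean of three determinations.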

[5] = target: T4, 17-beta-hydroxysteroid dehydrogenase type 2 (Homo sapiens, UniProt P37059); assay: Inhibition of human microsomal 17beta-HSD2 in cell-free system using [2,4,6,7-3H]E2 as substrate after 20 mins by radioflow detector
T4 sequence (P37059 whole entry): T2 sequence (whole entry)

[6] = target: T5, Estrogen receptor (Homo sapiens) (UniProt P03372); assay: Displacement of [3H]E2 from human recombinant ERalpha after 1 hr by liquid scintillation counting relative to estradiol; how it was run: as §1
T5 sequence (whole entry): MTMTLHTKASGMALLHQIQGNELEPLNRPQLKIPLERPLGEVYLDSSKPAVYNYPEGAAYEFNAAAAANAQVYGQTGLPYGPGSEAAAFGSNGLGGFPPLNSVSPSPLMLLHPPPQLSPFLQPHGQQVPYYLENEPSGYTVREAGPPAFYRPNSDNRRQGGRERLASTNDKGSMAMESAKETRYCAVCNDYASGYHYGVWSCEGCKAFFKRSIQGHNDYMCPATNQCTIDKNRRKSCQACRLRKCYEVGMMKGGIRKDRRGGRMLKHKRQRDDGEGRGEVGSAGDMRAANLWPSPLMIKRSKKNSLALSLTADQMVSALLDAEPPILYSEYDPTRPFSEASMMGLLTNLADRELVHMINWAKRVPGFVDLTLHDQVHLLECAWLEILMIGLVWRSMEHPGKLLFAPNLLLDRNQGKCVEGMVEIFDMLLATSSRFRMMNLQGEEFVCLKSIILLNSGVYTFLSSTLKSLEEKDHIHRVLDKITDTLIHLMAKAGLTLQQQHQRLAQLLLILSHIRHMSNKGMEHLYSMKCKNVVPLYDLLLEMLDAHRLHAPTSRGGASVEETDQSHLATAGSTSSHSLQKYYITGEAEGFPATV

Sequence of Estrogen receptor beta (Homo sapiens) (Q92731 whole entry): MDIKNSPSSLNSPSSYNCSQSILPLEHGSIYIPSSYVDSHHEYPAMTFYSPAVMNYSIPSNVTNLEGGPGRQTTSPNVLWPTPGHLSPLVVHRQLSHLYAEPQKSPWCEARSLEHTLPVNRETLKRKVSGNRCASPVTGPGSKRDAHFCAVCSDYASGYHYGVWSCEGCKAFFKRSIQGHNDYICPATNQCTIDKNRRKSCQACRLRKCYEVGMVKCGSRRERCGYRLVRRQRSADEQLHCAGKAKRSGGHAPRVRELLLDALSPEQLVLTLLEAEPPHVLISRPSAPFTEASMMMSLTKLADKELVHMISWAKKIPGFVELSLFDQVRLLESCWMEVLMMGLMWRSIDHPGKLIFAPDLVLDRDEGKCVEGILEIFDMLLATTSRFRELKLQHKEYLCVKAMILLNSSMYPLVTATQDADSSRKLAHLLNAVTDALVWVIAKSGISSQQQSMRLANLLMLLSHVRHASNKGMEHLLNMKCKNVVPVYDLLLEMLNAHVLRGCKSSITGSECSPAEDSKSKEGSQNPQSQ

Structure (SMILES)	inhibition [1]	inhibition [2]	RBA [3]	IC50 [4]	Ratio IC50 (Homo sapiens)	IC50 [5]	RBA [6]
Cc1cc(-c2cccc(C(=O)c3cc(O)cc(F)c3)n2)ccc1O	< 10%	57%	–	–	–	–	–
O=C(c1cccc(O)c1)c1cccc(-c2ccc(O)cc2)n1	< 10%	16%	–	–	–	–	–
O=C(c1ccc(-c2ccc(O)c(Cl)c2)cc1)c1cccc(O)c1	66%	92%	< 0.1%	571 nM	4	153 nM	< 0.1%
Cc1cc(-c2cccc(C(=O)c3ccc(F)c(O)c3)n2)ccc1O	< 10%	62%	–	22400 nM	30	757 nM	–
O=C(c1ccc(-c2ccc(O)cc2Cl)cc1)c1cccc(O)c1	43%	80%	–	1760 nM	11	176 nM	–
Cc1cc(-c2ccc(C(=O)c3cccc(O)c3)cc2)ccc1O	58%	90%	< 0.1%	413 nM	3	132 nM	< 0.1%
O=C(c1ccc(F)c(O)c1)c1ccc(-c2ccc(O)c(Cl)c2)cn1	50%	87%	–	1010 nM	7	153 nM	–
Cc1cc(-c2cccc(C(=O)c3ccc(C)c(O)c3)n2)ccc1O	< 10%	28%	–	–	–	–	–
Cc1cc(-c2ccc(C(=O)c3cccc(O)c3)nc2)ccc1O	24%	73%	< 0.1%	5480 nM	21	260 nM	< 0.1%
O=C(c1ccc(-c2ccc(O)c(F)c2)cc1)c1cccc(O)c1	26%	68%	–	2430 nM	5	525 nM	–
Cc1cc(-c2ccc(C(=O)c3ccc(F)c(O)c3)cc2)ccc1O	79%	98%	< 0.1%	289 nM	9	34 nM	< 0.1%
Cc1cc(-c2ccc(C(=O)c3cccc(O)c3)cn2)ccc1O	58%	84%	–	567 nM	3	220 nM	–
Cc1cc(-c2cccc(C(=O)c3cccc(O)c3)c2)ccc1O	50%	77%	–	475 nM	1	379 nM	–
O=C(c1cccc(O)c1)c1cccc(-c2cccc(O)c2)n1	< 10%	< 10%	–	–	–	–	–
O=C(c1cccc(O)c1)c1cccc(-c2ccc(O)c(F)c2)n1	47%	40%	–	–	–	–	–
O=C(c1ccc(-c2ccc(O)c(Cl)c2)cc1)c1ccc(F)c(O)c1	95%	100%	< 0.1%	53 nM	2	24 nM	< 0.1%
Cc1cc(-c2ccc(C(=O)c3cc(O)cc(F)c3)cc2)ccc1O	84%	100%	< 0.1%	159 nM	5	31 nM	< 0.1%
Cc1cc(-c2ccc(C(=O)c3cccc(O)c3)s2)ccc1O	–	–	–	–	0.02	–	–
Cc1cc(O)ccc1-c1cccc(C(=O)c2cccc(O)c2)n1	< 10%	18%	–	–	–	–	–
O=C(c1cccc(O)c1)c1cccc(-c2ccc(O)cc2F)n1	64%	56%	–	–	–	–	–
O=C(c1cccc(O)c1)c1cccc(-c2ccc(O)c(Cl)c2)n1	< 10%	55%	–	60600 nM	81	752 nM	–
Cc1cc(-c2ccc(C(=O)c3ccc(F)c(F)c3)cc2)ccc1O	16%	11%	–	–	–	–	–
Cc1cc(-c2cccc(C(=O)c3cccc(O)c3)n2)ccc1O	< 10%	84%	–	–	–	–	–
O=C(c1cccc(O)c1)c1cccc(-c2ccccc2O)n1	< 10%	< 10%	–	–	–	–	–
Cc1cc(-c2ccc(C(=O)c3ccc(F)c(O)c3)nc2)ccc1O	47%	84%	< 0.1%	1270 nM	13	101 nM	< 0.1%
